Laboratory results published in PubChem BioAssay AID493046 (Johns Hopkins Ion Channel Center, 2011).
The source made the active and inactive calls.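 The calls were made as follows: active = KCNQ5 potassium channel activity raised or lowered at any tested dose, with a dose response curve obtained; inactive = no effect at any dose, or no curve obtained.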

Molecular target: Potassium voltage-gated channel subfamily KQT member 5 (Homo sapiens) (UniProt Q9NR82)
Assay: KCNQ5 activity selectivity test – cell-based, thallium flux, selectivity assay for KCNQ2 activator project, dose response (AID 493046)
Details: CHO-K1 transfected KCNQ5, FluxOR thallium flux fluorescence; series mostly up to 30 µM
Method in brief: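 Detection – FluxOR thallium flux fluorescence, kinetic read · Material – CHO-K1 cells transiently transfected with human KCNQ5 channel · Schedule – transfection 24 h before, dye 90 min, compound 20 min, room temperature · Probe or stimulus – potassium sulfate plus thallium sulfate depolarizing stimulus · Read-out basis – Peak-to-minimum fluorescence over baseline, percent change versus vehicle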

Potassium voltage-gated channel subfamily KQT member 5 (Homo sapiens), sequence (Q9NR82 whole entry, looked up): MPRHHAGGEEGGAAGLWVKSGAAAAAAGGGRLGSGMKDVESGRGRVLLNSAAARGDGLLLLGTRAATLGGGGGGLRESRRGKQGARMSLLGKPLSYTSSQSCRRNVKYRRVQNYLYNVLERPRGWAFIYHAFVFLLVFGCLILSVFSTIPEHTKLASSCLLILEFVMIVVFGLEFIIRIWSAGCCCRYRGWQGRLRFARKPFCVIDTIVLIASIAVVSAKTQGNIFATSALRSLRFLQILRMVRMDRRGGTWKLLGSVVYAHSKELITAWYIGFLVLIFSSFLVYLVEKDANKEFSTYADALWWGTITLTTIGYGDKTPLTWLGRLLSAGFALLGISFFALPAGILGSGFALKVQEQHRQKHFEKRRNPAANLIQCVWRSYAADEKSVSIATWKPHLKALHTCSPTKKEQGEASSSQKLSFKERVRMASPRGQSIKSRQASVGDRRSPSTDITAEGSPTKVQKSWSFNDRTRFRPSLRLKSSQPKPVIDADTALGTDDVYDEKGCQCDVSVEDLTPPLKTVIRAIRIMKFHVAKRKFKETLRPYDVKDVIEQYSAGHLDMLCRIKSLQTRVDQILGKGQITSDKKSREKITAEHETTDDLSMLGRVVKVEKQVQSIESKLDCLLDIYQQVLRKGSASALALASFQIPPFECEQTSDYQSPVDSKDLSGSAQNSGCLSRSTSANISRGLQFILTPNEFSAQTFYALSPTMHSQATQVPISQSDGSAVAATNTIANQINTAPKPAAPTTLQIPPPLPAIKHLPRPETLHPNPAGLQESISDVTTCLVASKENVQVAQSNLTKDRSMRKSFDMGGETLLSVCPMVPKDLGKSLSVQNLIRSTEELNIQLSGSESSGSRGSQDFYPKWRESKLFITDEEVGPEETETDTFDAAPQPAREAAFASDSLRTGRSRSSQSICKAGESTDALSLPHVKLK

outcome, inactive:
Cc1cccc(C)c1NC(=O)C1CC2CCC1C2 (stereo not given)
Cc1cc(C)c(NC(=O)C2CC3CCC2C3)c(C)c1 (stereo not given)
Cc1ccc(C)c(NC(=O)C2CC3CCC2C3)c1 (stereo not given)
CCCCC(=O)Nc1c(C)cc(C)cc1Cl
Cc1cc(C)c(NC(=O)CC(C)(C)C)c(Cl)c1
